Series [1] is described as follows: Ionisation constant (pKa1) due to protonation of the pyridyl ring. In kind it is physicochemical. The settings on record: read-out: pKa1.
Series [2] in a line: Ionisation constant (pKa2) due to […]. In kind it is physicochemical. The settings on record: read-out: pKa2.
Series [3] is filed under the species Rattus norvegicus. The series is described as follows: Concentration required to cause 15% increase in [86Rb+] efflux from rat portal vein. In kind it is functional. The method, boiled down: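 Rat portal vein, opened lengthwise, tension 500 mg, equilibrated 30 min in HEPES-buffered PSS (95% O2/5% CO2, 32 °C, pH 7.4), then loaded 80 min with 86RbCl (5 µCi/mL). Perfusate collected every 2 min; rate constant k from released vs. remaining tissue activity. Drug effect = peak k during application vs. basal k (6–10 min prior), as Δk %; n = 4–6.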

For series [4], the species on record is Rattus norvegicus. The series is described as follows: Concentration required to cause 50% inhibition of spontaneous activity in rat portal vein. In kind it is functional. The settings on record: for IC50: Rattus norvegicus.
Series [5] is described as follows: Ionisation constant (pKa2).

The values that follow come from ChEMBL document CHEMBL1126086, “Structure-activity studies of potassium channel opening in pinacidil-type cyanoguanidines, nitroethenediamines, thioureas, and ureas” (J Med Chem, 1992).

Structures are written as SMILES. Some results are limits rather than exact numbers.

Turning to `CC(/N=C(/NC#N)Nc1cccnc1)C(C)(C)C` (centres undefined), the pKa in series [1] was 2.7; in series [2] it was 12. Moreover, the pEC15 in series [3] worked out at 6.3.

For the molecule `O=[N+]([O-])/C=C(/Nc1cccnc1)NC1CCCCC1`, the pEC15 in series [3] worked out at 3.5. In series [4], this molecule gave an IC50 of 3160 nM.

`CC(C)N/C(=C\[N+](=O)[O-])Nc1cccnc1` returned a pEC15 in series [3] below 3.5. In series [4], this molecule gave a half-maximal inhibitory concentration (IC50) of 31600 nM.

Turning to `CC(/N=C(/NC#N)Nc1cccnc1)C(C)(C)C` (single isomer, unassigned), the “Log IC50” value in series [4] is -5.2.

As for `CC(N/C(=C\[N+](=O)[O-])Nc1cccnc1)C(C)(C)C` (centres undefined), the values for the pKa in series [1] and in series [2] were 2.28 and 9.03, respectively. Besides, in series [3], the pEC15 is listed as 5.5. In addition, inhibition in series [4] was half-maximal at 31.6 nM (IC50).

As for `CC(N/C(=N\C#N)Nc1ccncc1)C(C)(C)C` (centres undefined) [PINACIDIL ANHYDROUS], the pKa came to 4.81 in series [1] and 11.3 in series [2]. Further, the pEC15 in series [3] worked out at 5.7. Besides, half-maximal inhibition in series [4] (IC50) required 63.1 nM.

As to `CC(C)(C)C/N=C(/NC#N)Nc1cccnc1`, the pKa in series [1] was determined as 2.83; in series [2] it was 11.8. The pEC15 in series [3] came to 5.5. In series [4], the IC50 is 100 nM.

Turning to `COc1cncc(N/C(=C/[N+](=O)[O-])N[C@H](C)C(C)(C)C)c1`, in series [3], the pEC15 worked out at 4. Half-maximal inhibition in series [4] (IC50) required 1580 nM.

`C[C@@H](N/C(=C\[N+](=O)[O-])Nc1cccnc1)C(C)(C)C` registered a pEC15 in series [3] of 3.8. For the same molecule, the “Log IC50” value in series [4] is -6.

In the case of `CC(/N=C(/S)Nc1cccnc1)C(C)(C)C` (centres undefined), the pKa in series [1] came out at 2.97; in series [2], 13.2. Also, the pEC15 in series [3] is 5.7. The molecule also had a concentration for half-maximal inhibition (IC50) in series [4] of 50.1 nM.

Regarding `C[C@@H](/N=C(/NC#N)Nc1cccnc1)C(C)(C)C`, in series [4], the “Log IC50” value is given as -7.

With `CC(N/C(=C\[N+](=O)[O-])Nc1cccc(C#N)c1)C(C)(C)C` (centres undefined), in series [2], the pKa worked out at 8.88. In addition, the pEC15 in series [3] is recorded as 4. In series [4], this molecule showed an IC50 of 316 nM.

For the molecule `CC(C)(C)CNC(=O)Nc1ccncc1.Cl`, the values for the pKa in series [1] and in series [2] were 5.46 and above 14, respectively. This molecule also gave a pEC15 in series [3] of 3.3. In addition, 3160 nM corresponded to half-maximal inhibition in series [4] (IC50).

`CC(C)(C)CCN/C(=C\[N+](=O)[O-])Nc1cccnc1` showed a pEC15 in series [3] of 3.5. The same molecule gave an IC50 in series [4] of 2000 nM.

With `CC(C)(C)CN/C(=C\[N+](=O)[O-])Nc1ccncc1`, the pEC15 in series [3] is below 3.5. In series [4], this molecule gave an IC50 of 10000 nM.

`CC(C)(C)C/N=C(/S)Nc1cccnc1`: the pKa in series [1] is 3.08; in series [2] it was 13.1. In series [3], this molecule registered a pEC15 of 5. Also, in series [4], half-maximal inhibition (IC50) required 200 nM.

Regarding `CC(C)(C)/N=C(\Cc1cccnc1)NC#N`, the pKa is 2.71 in series [1] and above 14 in series [2]. Further, in series [3], the pEC15 came to 3.5. In series [4], the IC50 was 5010 nM.

As to `CC1(C)CSC(Nc2cccnc2)=N1`, it took 31600 nM to reach half-maximal inhibition in series [4] (IC50).

`CC(C)(C)C/C(=N/c1cccnc1)NC#N`: the pKa in series [1] turned out to be 2.23; in series [2], 11.3. In addition, the pEC15 in series [3] is 4.3.

In turn, `CC(C)(C)CN/C(=C\[N+](=O)[O-])Nc1cccnc1` gave a pEC15 in series [3] of 4. The IC50 in series [4] is 1000 nM. This molecule gave a pKa2 in series [5] of 8.86.

Turning to `CC(C)(C)CNC(=O)Nc1cccnc1`, the pKa in series [1] was 3.74; in series [2] it was above 14. Also, in series [3], the pEC15 came to 4. It took 2000 nM to reach half-maximal inhibition in series [4] (IC50).

For the molecule `C[C@@H](/N=C(/S)Nc1ccncc1)C(C)(C)C.Cl`, the pEC15 in series [3] is 4.

In turn, `CC(C)(C)C(CO)/N=C(/S)Nc1cccnc1` (centres undefined) registered a pEC15 in series [3] below 3.5. The molecule further gave a half-maximal inhibitory concentration (IC50) in series [4] of 3160 nM.

On to `CC(C)(C)C1CN=C(Nc2cccnc2)N1` (centres undefined), for which the pKa in series [1] was 2.03; in series [2], 8.1. Besides, the midpoint of inhibition in series [4], the IC50, lay at 3160 nM.

Take `CC(C)(C)c1csc(Nc2cccnc2)n1`: the pKa in series [1] was 3.57. Also, the IC50 in series [4] was 1000 nM.

`CC(N/C(=C\[N+](=O)[O-])Nc1cccnc1)C(C)(C)C` (single isomer, unassigned): the pEC15 in series [3] turned out to be 5.8. The “Log IC50” value in series [4] is reported as -8.

For `CCC(C)N1CCN=C1Nc1cccnc1` (centres undefined), the pEC15 in series [3] is recorded as below 3. In series [4], this molecule showed an IC50 of 100000 nM.

As to `C[C@H](/N=C(/S)Nc1ccncc1)C(C)(C)C.Cl`, the pKa in series [1] came to 4.89; in series [2], 13. Besides, the pEC15 in series [3] turned out to be 4. In series [4], this molecule showed a 50% inhibitory concentration (IC50) of 316 nM.

As to `CCC(C)(C)/N=C(\NC#N)Nc1cccnc1`, the pKa was found to be 2.61 in series [1] and 12.2 in series [2]. Further, in series [3], the pEC15 came out at 7.4. This molecule also gave an IC50 in series [4] of 2 nM.

As for `CC(C)(C)/N=C(/NC#N)Nc1cccnc1`, in series [3], the pEC15 is 6.1. For the same molecule, in series [4], half-maximal inhibition (IC50) was put at 12.6 nM.

For the molecule `C[C@@H](N/C(=N/c1ccncc1)NC#N)C(C)(C)C`, in series [3], the pEC15 was determined as 5.9. Inhibition in series [4] was half-maximal at 33.9 nM (IC50).

With `C[C@H](N/C(=N/c1ccncc1)NC#N)C(C)(C)C`, in series [3], the pEC15 was found to be 4.4. For the same molecule, in series [4], the IC50 was 776 nM.

In turn, `CC(C)(C)CN/C(=C\[N+](=O)[O-])NCc1cccnc1` registered a pEC15 in series [3] below 3.5. Further, the IC50 in series [4] is 20000 nM.

In the case of `CC(N/C(=C\[N+](=O)[O-])Nc1ccncc1)C(C)(C)C` (centres undefined), the pEC15 in series [3] is given as 3.3. Besides, the IC50 in series [4] is 1000 nM.

Turning to `COc1cncc(N/C(=C/[N+](=O)[O-])N[C@@H](C)C(C)(C)C)c1`, the pKa in series [1] was found to be 1.86; in series [2], 6.5. In addition, in series [3], the pEC15 turned out to be 6.5. The molecule further showed an IC50 in series [4] of 15.8 nM.

`CCC(C)(C)/N=C(/S)Nc1cccnc1` gave a pEC15 in series [3] of 5.2. Also, the IC50 in series [4] was 200 nM.

Turning to `CC1(C)CN=C(Nc2cccnc2)N1`, the pKa in series [2] was 8.2. The same molecule gave an IC50 in series [4] above 10000 nM.

Turning to `CC(C)(C)C1CSC(Nc2cccnc2)=N1` (centres undefined), the pKa in series [1] is 3.89. For the same molecule, 20000 nM corresponded to half-maximal inhibition in series [4] (IC50).
